Data reported in the M2OR odorant receptor database.
Residue numbers refer to the chain shown, from its start.

How the values were obtained:
Details in all cases: stereoisomer not certain
[1] = biological target: T1, OR10R2 (Homo sapiens) (UniProt Q8NGX6)
T1 sequence (whole entry): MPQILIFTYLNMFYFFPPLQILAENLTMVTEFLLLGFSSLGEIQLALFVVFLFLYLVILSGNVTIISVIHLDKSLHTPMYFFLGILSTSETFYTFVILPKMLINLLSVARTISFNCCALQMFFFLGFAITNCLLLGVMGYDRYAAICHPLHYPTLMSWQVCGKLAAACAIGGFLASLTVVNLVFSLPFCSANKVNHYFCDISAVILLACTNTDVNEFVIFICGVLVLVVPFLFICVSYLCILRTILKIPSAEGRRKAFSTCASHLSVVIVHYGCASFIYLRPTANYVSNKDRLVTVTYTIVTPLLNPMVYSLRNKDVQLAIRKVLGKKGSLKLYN
Summary of the method: (§1)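 Values were gathered from published papers (main text and supplementary material), with extra details requested from the original authors when needed, and checked for typos and inconsistencies. Each receptor–molecule pair is called responsive (active) if the original authors judged the measured signal statistically different from baseline, and non-responsive (inactive) otherwise. Assay methods varied by source, often transient mammalian cell-line luciferase assays. Recorded details include cell line, G-protein, co-transfected protein and tags.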

[2] = biological target: T2, OR10S1 (Homo sapiens) (UniProt Q8NGN2)
T2 sequence (whole entry): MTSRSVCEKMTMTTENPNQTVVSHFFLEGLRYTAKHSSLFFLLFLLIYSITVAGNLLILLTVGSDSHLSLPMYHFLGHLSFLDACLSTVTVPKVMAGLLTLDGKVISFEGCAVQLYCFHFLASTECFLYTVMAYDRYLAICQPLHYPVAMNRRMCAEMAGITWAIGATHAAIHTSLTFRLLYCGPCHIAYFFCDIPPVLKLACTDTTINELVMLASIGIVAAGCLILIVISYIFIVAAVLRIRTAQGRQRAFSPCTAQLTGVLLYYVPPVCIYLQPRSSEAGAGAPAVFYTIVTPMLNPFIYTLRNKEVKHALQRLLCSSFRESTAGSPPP
Summary of the method: as §1

[3] = biological target: T3, OR10T2 (Homo sapiens) (UniProt Q8NGX3)
T3 sequence (whole entry): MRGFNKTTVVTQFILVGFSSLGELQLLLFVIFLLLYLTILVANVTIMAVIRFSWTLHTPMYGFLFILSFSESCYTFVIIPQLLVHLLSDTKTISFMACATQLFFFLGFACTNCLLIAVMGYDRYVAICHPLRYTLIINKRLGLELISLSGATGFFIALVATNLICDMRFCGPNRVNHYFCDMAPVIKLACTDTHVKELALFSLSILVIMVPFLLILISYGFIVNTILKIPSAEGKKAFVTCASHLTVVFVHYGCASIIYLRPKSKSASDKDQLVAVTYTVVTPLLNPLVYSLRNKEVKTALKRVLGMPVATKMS
Summary of the method: as §1

[4] = biological target: T4, OR10V1 (Homo sapiens) (UniProt Q8NGI7)
T4 sequence (whole entry): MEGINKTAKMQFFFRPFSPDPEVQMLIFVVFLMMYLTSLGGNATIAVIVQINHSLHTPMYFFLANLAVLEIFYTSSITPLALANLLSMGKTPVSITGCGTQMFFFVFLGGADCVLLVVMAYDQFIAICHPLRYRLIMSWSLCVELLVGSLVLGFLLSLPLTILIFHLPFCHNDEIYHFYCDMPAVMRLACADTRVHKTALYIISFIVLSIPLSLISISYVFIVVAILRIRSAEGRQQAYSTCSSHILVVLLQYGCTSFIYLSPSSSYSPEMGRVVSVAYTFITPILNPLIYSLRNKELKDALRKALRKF
Summary of the method: as §1

[5] = biological target: T5, OR10W1 (Homo sapiens) (UniProt Q8NGF6)
T5 sequence (whole entry): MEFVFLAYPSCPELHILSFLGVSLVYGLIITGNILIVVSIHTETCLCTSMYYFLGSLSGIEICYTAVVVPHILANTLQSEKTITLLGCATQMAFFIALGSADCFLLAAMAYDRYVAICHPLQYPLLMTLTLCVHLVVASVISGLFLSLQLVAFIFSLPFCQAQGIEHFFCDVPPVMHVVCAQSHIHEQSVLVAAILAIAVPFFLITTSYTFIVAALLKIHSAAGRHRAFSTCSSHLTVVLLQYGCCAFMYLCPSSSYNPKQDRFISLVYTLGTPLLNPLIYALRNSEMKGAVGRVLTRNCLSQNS
Summary of the method: as §1

[6] = biological target: T6, OR10X1 (Homo sapiens) (UniProt Q8NGY0)
T6 sequence (whole entry): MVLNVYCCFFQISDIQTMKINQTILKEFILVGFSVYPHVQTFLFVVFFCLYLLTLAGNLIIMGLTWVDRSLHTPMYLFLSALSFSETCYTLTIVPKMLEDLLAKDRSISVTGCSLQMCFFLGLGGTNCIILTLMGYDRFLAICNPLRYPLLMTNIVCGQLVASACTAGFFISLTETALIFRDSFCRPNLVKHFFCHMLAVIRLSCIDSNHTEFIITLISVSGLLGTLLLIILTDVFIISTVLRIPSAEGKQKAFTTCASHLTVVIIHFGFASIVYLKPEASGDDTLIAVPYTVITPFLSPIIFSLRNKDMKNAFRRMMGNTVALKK
Summary of the method: as §1

[7] = biological target: T7, OR10Z1 (Homo sapiens) (UniProt Q8NGY1)
T7 sequence (whole entry): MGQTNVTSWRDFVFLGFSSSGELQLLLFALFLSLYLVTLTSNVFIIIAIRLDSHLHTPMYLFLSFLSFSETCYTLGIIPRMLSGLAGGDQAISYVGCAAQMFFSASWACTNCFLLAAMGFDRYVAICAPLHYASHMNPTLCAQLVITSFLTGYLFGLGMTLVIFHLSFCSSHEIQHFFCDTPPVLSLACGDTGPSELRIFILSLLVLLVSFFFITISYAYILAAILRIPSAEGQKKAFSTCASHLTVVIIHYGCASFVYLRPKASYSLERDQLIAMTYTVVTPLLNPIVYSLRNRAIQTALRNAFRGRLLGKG
Summary of the method: as §1

[8] = biological target: T8, OR11A1 (Homo sapiens) (UniProt Q9GZK7)
T8 sequence (whole entry): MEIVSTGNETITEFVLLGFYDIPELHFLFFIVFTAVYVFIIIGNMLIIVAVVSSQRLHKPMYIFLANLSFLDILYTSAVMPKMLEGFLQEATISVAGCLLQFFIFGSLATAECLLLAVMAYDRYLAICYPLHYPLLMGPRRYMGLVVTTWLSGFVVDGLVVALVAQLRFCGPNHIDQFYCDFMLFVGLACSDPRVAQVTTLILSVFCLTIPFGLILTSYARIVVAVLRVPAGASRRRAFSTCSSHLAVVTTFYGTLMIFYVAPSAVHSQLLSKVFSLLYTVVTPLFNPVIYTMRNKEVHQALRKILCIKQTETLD
Summary of the method: as §1

[9] = biological target: T9, OR11G2 (Homo sapiens) (UniProt Q8NGC1)
T9 sequence (whole entry): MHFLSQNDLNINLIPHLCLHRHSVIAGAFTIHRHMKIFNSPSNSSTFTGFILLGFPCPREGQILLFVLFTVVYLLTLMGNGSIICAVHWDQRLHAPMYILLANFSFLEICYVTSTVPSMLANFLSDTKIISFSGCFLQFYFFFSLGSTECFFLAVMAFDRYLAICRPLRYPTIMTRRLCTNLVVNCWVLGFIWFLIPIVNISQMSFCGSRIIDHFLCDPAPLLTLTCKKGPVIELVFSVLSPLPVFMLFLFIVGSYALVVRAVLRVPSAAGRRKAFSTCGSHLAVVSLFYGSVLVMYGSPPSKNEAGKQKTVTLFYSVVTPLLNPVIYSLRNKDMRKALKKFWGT
Summary of the method: as §1

[10] = biological target: T10, OR11H1 (Homo sapiens) (UniProt Q8NG94)
T10 sequence (whole entry): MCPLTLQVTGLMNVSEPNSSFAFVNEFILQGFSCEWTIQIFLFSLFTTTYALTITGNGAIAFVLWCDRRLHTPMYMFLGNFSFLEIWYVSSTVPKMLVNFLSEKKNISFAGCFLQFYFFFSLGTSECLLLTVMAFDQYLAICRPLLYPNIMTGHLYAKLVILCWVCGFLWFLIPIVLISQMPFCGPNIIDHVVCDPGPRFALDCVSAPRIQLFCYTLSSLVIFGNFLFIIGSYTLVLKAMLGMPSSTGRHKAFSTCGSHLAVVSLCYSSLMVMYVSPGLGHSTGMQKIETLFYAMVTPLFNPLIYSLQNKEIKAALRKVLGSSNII
Summary of the method: as §1

[11] = biological target: T11, OR11H12 (Homo sapiens) (UniProt B2RN74)
T11 sequence (whole entry): T10 sequence (whole entry) with S33T, R68W, Y156C, M240V
Summary of the method: as §1

[12] = biological target: T12, OR11H2 (Homo sapiens) (UniProt Q8NH07)
T12 sequence (whole entry): T10 sequence (whole entry) with Q7H, T49I, M181K, R199L, M240V, S269P
Summary of the method: as §1

[13] = biological target: T13, OR11H4 (Homo sapiens) (UniProt Q8NGC9)
T13 sequence (whole entry): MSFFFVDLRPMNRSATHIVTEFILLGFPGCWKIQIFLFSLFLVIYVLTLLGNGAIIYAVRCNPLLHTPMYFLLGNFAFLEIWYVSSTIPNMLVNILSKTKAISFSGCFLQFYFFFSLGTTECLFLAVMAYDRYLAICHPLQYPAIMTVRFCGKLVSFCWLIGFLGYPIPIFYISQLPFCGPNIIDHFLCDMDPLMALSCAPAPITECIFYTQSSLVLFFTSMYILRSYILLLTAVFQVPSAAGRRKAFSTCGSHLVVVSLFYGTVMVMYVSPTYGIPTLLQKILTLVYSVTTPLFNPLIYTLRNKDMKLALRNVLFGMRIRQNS
Summary of the method: as §1

[14] = biological target: T14, OR11H6 (Homo sapiens) (UniProt Q8NGC7)
T14 sequence (whole entry): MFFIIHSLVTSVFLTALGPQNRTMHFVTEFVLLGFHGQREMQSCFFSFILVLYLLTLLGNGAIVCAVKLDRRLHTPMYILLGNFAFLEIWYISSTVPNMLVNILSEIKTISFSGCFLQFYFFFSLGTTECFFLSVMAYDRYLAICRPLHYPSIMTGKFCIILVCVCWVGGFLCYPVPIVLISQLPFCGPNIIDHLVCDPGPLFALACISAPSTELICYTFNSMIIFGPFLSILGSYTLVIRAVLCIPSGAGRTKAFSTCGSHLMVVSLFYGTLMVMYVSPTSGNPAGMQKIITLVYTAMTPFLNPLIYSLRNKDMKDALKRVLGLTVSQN
Summary of the method: as §1

[15] = biological target: T15, OR11L1 (Homo sapiens) (UniProt Q8NGX0)
T15 sequence (whole entry): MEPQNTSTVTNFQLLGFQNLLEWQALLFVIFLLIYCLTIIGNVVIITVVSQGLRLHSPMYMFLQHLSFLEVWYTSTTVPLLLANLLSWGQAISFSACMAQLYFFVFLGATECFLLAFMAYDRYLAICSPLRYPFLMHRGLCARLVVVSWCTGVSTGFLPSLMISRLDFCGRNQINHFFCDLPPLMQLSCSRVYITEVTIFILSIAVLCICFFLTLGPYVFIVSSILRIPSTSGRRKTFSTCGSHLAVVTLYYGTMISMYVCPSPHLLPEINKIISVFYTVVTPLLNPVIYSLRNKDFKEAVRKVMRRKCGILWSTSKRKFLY
Summary of the method: as §1

[16] = biological target: T16, OR12D2 (Homo sapiens) (UniProt P58182)
T16 sequence (whole entry): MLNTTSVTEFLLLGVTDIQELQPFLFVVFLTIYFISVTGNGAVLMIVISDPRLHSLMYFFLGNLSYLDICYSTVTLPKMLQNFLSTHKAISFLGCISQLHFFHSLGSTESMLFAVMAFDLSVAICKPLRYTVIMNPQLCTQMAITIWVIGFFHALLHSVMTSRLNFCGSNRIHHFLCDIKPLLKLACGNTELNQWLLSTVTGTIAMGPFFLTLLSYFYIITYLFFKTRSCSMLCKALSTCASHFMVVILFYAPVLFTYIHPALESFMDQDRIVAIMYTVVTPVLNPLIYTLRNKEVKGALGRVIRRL
Summary of the method: as §1

[17] = biological target: T17, OR12D3 (Homo sapiens) (UniProt Q9UGF7)
T17 sequence (whole entry): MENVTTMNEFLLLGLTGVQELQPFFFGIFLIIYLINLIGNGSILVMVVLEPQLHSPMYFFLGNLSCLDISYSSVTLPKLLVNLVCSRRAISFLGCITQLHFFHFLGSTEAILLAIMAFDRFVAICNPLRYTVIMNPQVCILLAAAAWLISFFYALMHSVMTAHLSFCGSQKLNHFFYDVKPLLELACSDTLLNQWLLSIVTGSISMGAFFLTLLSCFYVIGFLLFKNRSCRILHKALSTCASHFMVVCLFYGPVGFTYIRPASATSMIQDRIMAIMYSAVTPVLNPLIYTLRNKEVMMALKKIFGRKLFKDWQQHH
Summary of the method: as §1

[18] = biological target: T18, OR13A1 (Homo sapiens) (UniProt Q8NGR1)
T18 sequence (whole entry): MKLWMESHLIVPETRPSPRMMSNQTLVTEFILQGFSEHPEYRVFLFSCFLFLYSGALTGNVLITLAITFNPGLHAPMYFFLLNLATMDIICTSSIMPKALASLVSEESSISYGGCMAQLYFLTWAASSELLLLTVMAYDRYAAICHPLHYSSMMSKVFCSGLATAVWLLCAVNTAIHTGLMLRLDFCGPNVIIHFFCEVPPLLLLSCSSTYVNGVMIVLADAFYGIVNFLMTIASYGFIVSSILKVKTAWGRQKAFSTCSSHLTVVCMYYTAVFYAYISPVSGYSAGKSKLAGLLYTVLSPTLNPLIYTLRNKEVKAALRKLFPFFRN
Summary of the method: as §1

Measured: odorant receptor agonist call

Cc1cnc(C)c(C)n1
inactive: all assays above

CCCC(S)CCOC(C)=O (centres undefined)
inactive: all assays above

CCCCCCC=CCCC=O
inactive: all assays above

CC1=C(O)C(=O)OC1C (centres undefined)
inactive: all assays above

Cc1cnc(C)cn1
inactive: [2]

CCCCCCCCCCCCCCCC(=O)[O-].[H+]
inactive: [2]
